{"source": "ChEMBL document CHEMBL1155154", "about": "“Target gene sequencing to characterize the penicillin G susceptibility of Neisseria meningitidis” (2007)", "type_in_all_cases": "functional", "key": {"Neisseria meningitidis [1]": {"system": "Neisseria meningitidis", "assay": "Antimicrobial activity against Neisseria meningitidis isolates harboring penA 12 allele encoding PBP2 mutant", "outline": "(§1)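 Penicillin G MICs were determined for N. meningitidis isolates grouped by penA allele, with the PBP2 C-terminal region (amino acids 441 to 574) deduced from penA sequencing. Values are geometric mean MICs with lower and upper 95% confidence limits, calculated only for alleles represented by at least five isolates.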"}, "Neisseria meningitidis [2]": {"system": "Neisseria meningitidis", "assay": "Antimicrobial activity against Neisseria meningitidis isolates harboring penA 23 allele encoding PBP2 mutant", "outline": "as §1"}, "Neisseria meningitidis [3]": {"system": "Neisseria meningitidis", "assay": "Antimicrobial activity against Neisseria meningitidis isolates harboring penA 52 allele encoding PBP2 mutant", "outline": "as §1"}, "Neisseria meningitidis [4]": {"system": "Neisseria meningitidis", "assay": "Antimicrobial activity against Neisseria meningitidis isolates harboring penA 81 allele encoding PBP2 mutant", "outline": "as §1"}, "Neisseria meningitidis [5]": {"system": "Neisseria meningitidis", "assay": "Antimicrobial activity against Neisseria meningitidis isolates harboring penA 2 allele encoding PBP2 mutant", "outline": "as §1"}, "Neisseria meningitidis [6]": {"system": "Neisseria meningitidis", "assay": "Antimicrobial activity against Neisseria meningitidis isolates harboring penA 14 allele encoding PBP2 mutant", "outline": "as §1"}, "Neisseria meningitidis [7]": {"system": "Neisseria meningitidis", "assay": "Antimicrobial activity against Neisseria meningitidis isolates harboring penA 1 allele encoding PBP2 mutant", "outline": "as §1"}, "Neisseria meningitidis [8]": {"system": "Neisseria meningitidis", "assay": "Antimicrobial activity against Neisseria meningitidis isolates harboring penA 29 allele encoding PBP2 mutant", "outline": "as §1"}, "Neisseria meningitidis [9]": {"system": "Neisseria meningitidis", "assay": "Antimicrobial activity against Neisseria meningitidis isolates harboring penA 34 allele encoding PBP2 mutant", "outline": "as §1"}, "Neisseria meningitidis [10]": {"system": "Neisseria meningitidis", "assay": "Antimicrobial activity against Neisseria meningitidis isolates harboring penA 15 allele encoding PBP2 mutant", "outline": "as §1"}, "Neisseria meningitidis [11]": {"system": "Neisseria meningitidis", "assay": "Antimicrobial activity against Neisseria meningitidis isolates harboring penA 3 allele encoding PBP2 mutant", "outline": "as §1"}, "Neisseria meningitidis [12]": {"system": "Neisseria meningitidis", "assay": "Antimicrobial activity against Neisseria meningitidis isolates harboring penA 11 allele encoding PBP2 mutant", "outline": "as §1"}, "Neisseria meningitidis [13]": {"system": "Neisseria meningitidis", "assay": "Antimicrobial activity against Neisseria meningitidis isolates harboring penA 16 allele encoding PBP2 mutant", "outline": "as §1"}, "Neisseria meningitidis [14]": {"system": "Neisseria meningitidis", "assay": "Antimicrobial activity against Neisseria meningitidis isolates harboring penA 17 allele encoding PBP2 mutant", "outline": "as §1"}, "Neisseria meningitidis [15]": {"system": "Neisseria meningitidis", "assay": "Antimicrobial activity against Neisseria meningitidis isolates harboring penA 13 allele encoding PBP2 mutant", "outline": "as §1"}, "Neisseria meningitidis [16]": {"system": "Neisseria meningitidis", "assay": "Antimicrobial activity against Neisseria meningitidis isolates harboring penA 33 allele encoding PBP2 mutant", "outline": "as §1"}, "Neisseria meningitidis [17]": {"system": "Neisseria meningitidis", "assay": "Antimicrobial activity against Neisseria meningitidis isolates harboring penA 22 allele encoding PBP2 mutant", "outline": "as §1"}, "Neisseria meningitidis [18]": {"system": "Neisseria meningitidis", "assay": "Antimicrobial activity against Neisseria meningitidis isolates harboring penA 4 allele encoding PBP2 mutant", "outline": "as §1"}, "Neisseria meningitidis [19]": {"system": "Neisseria meningitidis", "assay": "Antimicrobial activity against Neisseria meningitidis isolates harboring penA 83 allele encoding PBP2 mutant", "outline": "as §1"}, "Neisseria meningitidis [20]": {"system": "Neisseria meningitidis", "assay": "Antimicrobial activity against Neisseria meningitidis isolates harboring penA 25 allele encoding PBP2 mutant", "outline": "as §1"}, "Neisseria meningitidis [21]": {"system": "Neisseria meningitidis", "assay": "Antimicrobial activity against Neisseria meningitidis isolates harboring penA 42 allele encoding PBP2 mutant", "outline": "as §1"}, "Neisseria meningitidis [22]": {"system": "Neisseria meningitidis", "assay": "Antimicrobial activity against Neisseria meningitidis isolates harboring penA 20 allele encoding PBP2 mutant", "outline": "as §1"}, "Neisseria meningitidis [23]": {"system": "Neisseria meningitidis", "assay": "Antimicrobial activity against Neisseria meningitidis isolates harboring penA 5 allele encoding PBP2 mutant", "outline": "as §1"}, "Neisseria meningitidis [24]": {"system": "Neisseria meningitidis", "assay": "Antimicrobial activity against Neisseria meningitidis isolates harboring penA 27 allele encoding PBP2 mutant", "outline": "as §1"}, "Neisseria meningitidis [25]": {"system": "Neisseria meningitidis", "assay": "Antimicrobial activity against Neisseria meningitidis isolates harboring penA 111 allele encoding PBP2 P551 mutant", "outline": "as §1"}, "Neisseria meningitidis [26]": {"system": "Neisseria meningitidis", "assay": "Antimicrobial activity against Neisseria meningitidis isolates harboring penA 30 allele encoding PBP2 mutant", "outline": "as §1"}, "Neisseria meningitidis [27]": {"system": "Neisseria meningitidis", "assay": "Antimicrobial activity against Neisseria meningitidis isolates harboring penA 19 allele encoding PBP2 mutant", "outline": "as §1"}, "Neisseria meningitidis [28]": {"system": "Neisseria meningitidis", "assay": "Antimicrobial activity against Neisseria meningitidis isolates harboring penA 57 allele encoding PBP2 mutant", "outline": "as §1"}, "Neisseria meningitidis [29]": {"system": "Neisseria meningitidis", "assay": "Antimicrobial activity against Neisseria meningitidis isolates harboring penA 7 allele encoding PBP2 mutant", "outline": "as §1"}, "Neisseria meningitidis [30]": {"system": "Neisseria meningitidis", "assay": "Antimicrobial activity against Neisseria meningitidis isolates harboring penA 18 allele encoding PBP2 mutant", "outline": "as §1"}, "Neisseria meningitidis [31]": {"system": "Neisseria meningitidis", "assay": "Antimicrobial activity against Neisseria meningitidis isolates harboring penA 9 allele encoding PBP2 mutant", "outline": "as §1"}}}
{"smiles": "CC1(C)S[C@@H]2[C@H](NC(=O)Cc3ccccc3)C(=O)N2[C@H]1C(=O)O", "note": "[PENICILLIN G]", "values": [{"measurement": "MIC", "setting": "Neisseria meningitidis [1]", "result": 0.064, "unit": "µg/mL"}, {"measurement": "MIC", "setting": "Neisseria meningitidis [2]", "result": 0.064, "unit": "µg/mL"}, {"measurement": "MIC", "setting": "Neisseria meningitidis [3]", "result": 0.064, "unit": "µg/mL"}, {"measurement": "MIC", "setting": "Neisseria meningitidis [4]", "result": 0.19, "unit": "µg/mL"}, {"measurement": "MIC", "setting": "Neisseria meningitidis [5]", "result": 0.015, "unit": "µg/mL"}, {"measurement": "MIC", "setting": "Neisseria meningitidis [6]", "result": 0.064, "unit": "µg/mL"}, {"measurement": "MIC", "setting": "Neisseria meningitidis [7]", "result": 0.008, "unit": "µg/mL"}, {"measurement": "MIC", "setting": "Neisseria meningitidis [8]", "result": 0.094, "unit": "µg/mL"}, {"measurement": "MIC", "setting": "Neisseria meningitidis [9]", "result": 0.032, "unit": "µg/mL"}, {"measurement": "MIC", "setting": "Neisseria meningitidis [10]", "result": 0.094, "unit": "µg/mL"}, {"measurement": "MIC", "setting": "Neisseria meningitidis [11]", "result": 0.004, "unit": "µg/mL"}, {"measurement": "MIC", "setting": "Neisseria meningitidis [12]", "result": 0.094, "unit": "µg/mL"}, {"measurement": "MIC", "setting": "Neisseria meningitidis [13]", "result": 0.047, "unit": "µg/mL"}, {"measurement": "MIC", "setting": "Neisseria meningitidis [14]", "result": 0.125, "unit": "µg/mL"}, {"measurement": "MIC", "setting": "Neisseria meningitidis [15]", "result": 0.125, "unit": "µg/mL"}, {"measurement": "MIC", "setting": "Neisseria meningitidis [16]", "result": 0.125, "unit": "µg/mL"}, {"measurement": "MIC", "setting": "Neisseria meningitidis [17]", "result": 0.023, "unit": "µg/mL"}, {"measurement": "MIC", "setting": "Neisseria meningitidis [18]", "result": 0.032, "unit": "µg/mL"}, {"measurement": "MIC", "setting": "Neisseria meningitidis [19]", "result": 0.023, "unit": "µg/mL"}, {"measurement": "MIC", "setting": "Neisseria meningitidis [20]", "result": 0.064, "unit": "µg/mL"}, {"measurement": "MIC", "setting": "Neisseria meningitidis [21]", "result": 0.094, "unit": "µg/mL"}, {"measurement": "MIC", "setting": "Neisseria meningitidis [22]", "result": 0.094, "unit": "µg/mL"}, {"measurement": "MIC", "setting": "Neisseria meningitidis [23]", "result": 0.015, "unit": "µg/mL"}, {"measurement": "MIC", "setting": "Neisseria meningitidis [24]", "result": 0.032, "unit": "µg/mL"}, {"measurement": "MIC", "setting": "Neisseria meningitidis [25]", "result": 0.094, "unit": "µg/mL"}, {"measurement": "MIC", "setting": "Neisseria meningitidis [26]", "result": 0.125, "unit": "µg/mL"}, {"measurement": "MIC", "setting": "Neisseria meningitidis [27]", "result": 0.064, "unit": "µg/mL"}, {"measurement": "MIC", "setting": "Neisseria meningitidis [28]", "result": 0.008, "unit": "µg/mL"}, {"measurement": "MIC", "setting": "Neisseria meningitidis [29]", "result": 0.064, "unit": "µg/mL"}, {"measurement": "MIC", "setting": "Neisseria meningitidis [30]", "result": 0.094, "unit": "µg/mL"}, {"measurement": "MIC", "setting": "Neisseria meningitidis [31]", "result": 0.064, "unit": "µg/mL"}]}
